Screening data (PubChem BioAssay)
Rows were chosen to be rich in hits. Some 2.7% of all compounds tested hit in one or more screens of this group.
CaV13 ICDI inh = Primary screen for inhibitors of IQ motif and Ca2+-dependent inactivation inhibitor domain binding in CACNA1D, Förster resonance energy transfer in living cells, …. HEK cells, CFP/YFP FRET ICDI-IQ, plate reader, 10 min; percent FRET-ratio fall versus neutral wells. inhibition, % at 12.3 µM. 340,000 tested, 0.098% active. AID 743397;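 active = mean replicate inhibition of at least 30% and at least 1% of replicates passing that level; inconclusive = only one of the two criteria is met; inactive = neither criterion is met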;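 note: 0% = median of the neutral control wells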
SIRT5 inh = SIRT5 desuccinylase inhibitors, primary screen, biochemical, fluorescence imaging, single point, set 5; Purified SirT5, succinyl-peptide AMC, trypsin-coupled fluorescence; inhibition, % at 15 µM; 330,000 tested, 1.1% active; in the data active = inhibition above about 15%; inconclusive = no clear call, values can overlap the other calls
Target sequence (Q9NXA8 whole entry, looked up): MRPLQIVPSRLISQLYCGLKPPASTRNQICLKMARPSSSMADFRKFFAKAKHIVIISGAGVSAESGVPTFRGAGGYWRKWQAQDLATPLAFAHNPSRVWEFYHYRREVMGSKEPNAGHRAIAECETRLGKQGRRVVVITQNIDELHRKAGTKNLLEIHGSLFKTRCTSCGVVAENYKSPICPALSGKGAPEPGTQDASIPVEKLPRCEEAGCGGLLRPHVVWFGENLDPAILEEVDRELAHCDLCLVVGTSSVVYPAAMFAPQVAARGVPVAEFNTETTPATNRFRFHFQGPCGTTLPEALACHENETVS
AF4-AF9 inh = inhibitors of AF4 peptide binding to AF9, primary screen, biochemical, AlphaScreen, biotin-AF4 peptide, FLAG-AF9, single point. Protein AF-9 (Homo sapiens), P42568. inhibition, % at 10 µM. 350,000 tested, 0.47% active;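 active = every replicate reaching a set inhibition limit, whatever the replicate mean, cut at about 25% in these data; inconclusive = mean inhibition reaches that limit but some replicates miss it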;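 note: 0% = plate neutral control median and 100% = total signal loss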
S100A4 MyoIIA = inhibitors of S100A4-myosin IIA peptide binding, primary screen, biochemical, fluorescence polarization, TAMRA-MyoIIA peptide; Protein S100-A4 (Homo sapiens), P26447; inhibition, % at 10.7 µM; 360,000 tested, 0.14% active; AID 652163, 2013;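 active = mean inhibition of at least 70% across replicates, with every replicate also reaching that level; inconclusive = mean inhibition reaches 70% but some replicates fall short; inactive = mean inhibition below 70%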
Target sequence (P26447 whole entry, looked up): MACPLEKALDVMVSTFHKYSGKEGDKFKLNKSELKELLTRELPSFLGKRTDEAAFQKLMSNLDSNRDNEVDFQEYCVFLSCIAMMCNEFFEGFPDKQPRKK
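Assay system: human S100A4 monomer with TAMRA-labelled myosin IIA peptide / Buffer or medium: Calcium-containing HEPES buffer, pH 7.2 / Reagent: TAMRA-labelled myosin IIA heavy-chain peptide probe, 5 nM / Compound: one dose per compound / Timing: polarization read 5 min after assay mix addition, stable 5–60 min / Benchmarks: neutral control DMSO, positive control TFP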
DENV2 CPE = inhibitors of DENV2 cytopathic effect, primary screen, cell-based, plate reader, single concentration. DENV2-infected cells, cytopathic effect rescue. CPE inhibition, % at 9.99 µM. 350,000 tested, 1.7% active; in the data active = CPE inhibition above about 20%, passing the limit was not always enough; inconclusive = no clear call, values can overlap the other calls; tested in BHK-21 cells;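 note: 0% = median of neutral control wells and 100% = median of positive control wells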
The depositor's hits bear a star; ? = inconclusive; . = no result shown.

SMILES	CaV13 ICDI inh	SIRT5 inh	AF4-AF9 inh	S100A4 MyoIIA	DENV2 CPE
N#C[C@@H]1[C@@H](c2ccccc2-c2ccc(F)cc2)[C@H](CO)N1c1ncc(-c2ccccc2)s1	.	4.3	-2.5	-7.3	76.4*
F[B-](F)(F)COc1ccccc1	-3.1	-0.5	-2.8	5.0	35.5*
COc1ccc2c3c(n(C)c2c1)[C@@H](CO)N(C(=O)CN1CCOCC1)CC31CN(C)C1	.	-1.7	.	.	-3.1
C[C@H](CO)N1C[C@H](C)[C@@H](CN(C)S(=O)(=O)c2cccs2)OCCCC[C@H](C)Oc2ccc(NS(=O)(=O)c3ccc(Cl)cc3)cc2C1=O	.	-0.8	-0.7	-10.2	12.5
c1ccc(CCCNc2ncnc3nc[nH]c23)cc1	-6.3	17.7*	1.3	2.5	4.4
COc1cc(C(=O)OCCn2c(=O)c3c(ncn3CCN(C)C)n(C)c2=O)cc(OC)c1OC	-4.9	-1.3	-4.6	1.0	24.7*
COc1ccc(CN(C)C[C@H]2Oc3ccc(NC(=O)C4CCCCC4)cc3CC(=O)N([C@@H](C)CO)C[C@@H]2C)cc1	.	17.2*	-1.0	10.4	-3.6
COc1ccc(NC(=O)Nc2ccc3c(c2)CC(=O)N([C@@H](C)CO)C[C@@H](C)[C@@H](CN(C)C(=O)Nc2ccc4c(c2)OCO4)O3)cc1	.	3.0	2.5	-0.7	10.1
C[C@H]1CN([C@@H](C)CO)C(=O)c2cc(C#CC3CCCCC3)cnc2O[C@@H]1CN(C)S(=O)(=O)c1cccc(F)c1	.	26.8*	32.3*	-6.2	-1.2
COc1ccccc1-c1cn(CC[C@@H]2CC[C@@H](NC(=O)C3CCC3)[C@@H](CO)O2)nn1	.	3.9	0.2	26.5	1.3
C[C@H](CO)N1C[C@H](C)[C@@H](CN(C)Cc2ccccc2F)Oc2ncc(/C=C/c3ccccc3)cc2C1=O	.	2.1	27.8*	0.2	2.1
Cc1ccc(NC(=O)C2(c3cccs3)CCOCC2)cc1C	-5.0	1.6	2.6	-3.7	26.2*
Cc1noc(C)c1S(=O)(=O)Nc1ccc2c(c1)CC(=O)N([C@H](C)CO)C[C@H](C)[C@@H](CN(C)Cc1ccc(Cl)c(Cl)c1)O2	.	3.6	3.5	-9.1	-0.9
C/C=C/c1ccc(C2[C@H]3CNC[C@@H]2N3S(=O)(=O)c2ccc(Cl)cc2)cc1 (some centres not stated)	.	.	.	.	-6.1
CC(=O)N1C[C@H]2CON(C)[C@H]2C[C@H]1c1cccc(-c2ccc(C#N)cc2)c1	-5.7	-3.6	-3.2	-3.4	21.4*
C[C@@H]1CN([C@H](C)CO)C(=O)Cc2cc(NS(=O)(=O)c3ccccc3)ccc2O[C@H]1CN(C)Cc1ccc(Oc2ccccc2)cc1	.	13.6	2.9	8.8	?
O=C1N2CCCCC1(Sc1ccccc1)CCC2 (configuration not stated)	-5.7	2.2	-4.1	-4.3	10.6
C[C@@H]1CN([C@H](C)CO)C(=O)c2cc(N(C)C)ccc2O[C@@H]1CN(C)Cc1ccccc1	.	2.0	-1.4	31.1	5.9
Cc1nn(-c2ccccc2)c2[nH]c(=O)cc(C(F)(F)F)c12	-2.4	76.4*	-2.5	2.0	-4.8
C[C@H](CO)N1C[C@H](C)[C@H](CN(C)C(=O)Nc2cccc(F)c2)Oc2cc(/C=C/c3ccccc3)ccc2S1(=O)=O	.	0.1	-7.2	7.4	-8.6
Cc1csc2nc3cc(C(N)=O)ccc3c(=O)n12	-5.5	-7.1	54.5*	-2.9	9.0
O=C(Cn1nc(CNc2ccc(Cl)cc2)[n+]2c1CCCCC2)c1ccc(Br)cc1	-3.7	.	.	.	.
Cc1noc(C)c1S(=O)(=O)N(C)C[C@H]1Oc2ccc(NS(C)(=O)=O)cc2CC(=O)N([C@H](C)CO)C[C@H]1C	.	5.7	-2.5	-14.8	-4.6
Cc1ccc(C(=O)N[C@@H](C)CN2C3=NC[C@H](C(C)C)N3C[C@H]2Cc2ccc(O)cc2)cc1Br	-4.3	.	7.5	-1.6	106.2*
O=C1CN(S(=O)(=O)Cc2ccccc2)C[C@@H]2[C@H](c3ccc(C#Cc4cccc(F)c4)cc3)[C@H](CO)N12	.	16.7*	-3.2	3.2	-4.9
SMILES	CaV13 ICDI inh	SIRT5 inh	AF4-AF9 inh	S100A4 MyoIIA	DENV2 CPE
CCn1c(CNC(=O)c2cccs2)n[nH]c1=S	-4.6	-1.8	25.3*	-4.7	16.9
O=C(COc1ccc(F)cc1)c1ccc2c(c1)CCCC2	-5.2	.	.	.	.
Cc1nn(-c2ccccc2)c2sc(C(=O)OCn3nnc4ccccc4c3=O)cc12	-2.9	17.2*	-2.7	1.4	-5.1
CCOC(=O)C1=CCC2C(=O)N(C3CCCCC3)C(=O)C12 (configuration not stated)	-3.4	17.5*	-1.0	11.3	?
COC(=O)C[C@@H]1CC[C@H](NC(=O)Nc2ccc(OC)cc2)[C@@H](CO)O1	-4.1	.	-1.7	-12.2	-0.6
CCN=C1NC(c2ccccc2C(F)(F)F)C(C(=O)OC)=C(C)N1C (configuration not stated)	-3.0	-0.1	.	-10.8	20.9*
C[C@@H]1CN([C@@H](C)CO)C(=O)Cc2cc(NS(=O)(=O)c3cccs3)ccc2O[C@H]1CN(C)Cc1ccc(-c2ccccc2)cc1	.	16.6*	3.4	48.5	-12.1
O=S(=O)(c1cccs1)N1CCCCN2[C@@H](CO)[C@@H](c3ccc(C4=CCCCC4)cc3)[C@@H]2C1	.	-1.5	0.8	20.8	-7.7
C[C@@H]1CCCCO[C@H](CN(C)C(=O)NC2CCCCC2)[C@@H](C)CN([C@@H](C)CO)C(=O)c2cc(NC(=O)Nc3ccc(C(F)(F)F)cc3)ccc2O1	.	1.7	3.2	142.6*	-3.7
COc1cc(NC(=O)CSCC(=O)N(C)C2CCCCC2)cc(OC)c1	-5.2	0.5	-1.2	1.5	?
COc1ccc(/C=C/C(=O)O)cc1Cl	1.2	-3.3	42.5*	-5.5	6.0
C[C@H]1CN([C@@H](C)CO)C(=O)c2cc(NS(=O)(=O)c3ccc(Cl)cc3)ccc2O[C@H]1CN(C)S(=O)(=O)c1cccs1	.	0.5	-0.3	-24.5	21.9*
O=C(NC1CCCCC1)c1cccc2c1C(=O)c1ccc(N3CCCC3)cc1S2(=O)=O	-17.1	.	0.0	3.4	.
C[C@H](CO)N1C[C@H](C)[C@@H](CN(C)Cc2ccncc2)OCCCC[C@H](C)Oc2ccc(NS(C)(=O)=O)cc2C1=O	.	-4.1	-6.5	-0.9	?
CCc1nc2ccc(C(=O)Nc3cc(-c4ccccc4)ccc3OC)cn2c1N(C)CCC(C)C	-5.8	0.0	0.7	-12.6	-1.7
OC(CNCc1ccccc1)COc1ccccc1 (configuration not stated)	-10.0	24.0*	.	-23.5	-0.6
C[C@@H]1CN([C@H](C)CO)C(=O)c2cc(N(C)C)ccc2O[C@H]1CN(C)Cc1ccccc1	.	0.8	-4.0	-8.1	9.5
